The values below come from ChEMBL document CHEMBL1156121, “Synthesis and antioxidant properties of some novel 5H-dibenz[b,f]azepine derivatives in different in vitro model systems” (Eur J Med Chem, 2010).

Activity calls are given as the source filed them. The calls are words filed in the database; no cut-off is given here.

Experiment [1] concerns Radical scavenging activity. Put plainly: Antioxidant activity assessed as DPPH radical scavenging activity. Type of experiment: functional. In a few lines:
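Ethanolic compound solutions (10, 25, 50, 100, 200, 500) were mixed with 0.1 mM DPPH in ethanol (4 mL to 1 mL sample) and kept in the dark at room temperature for 20 min. A517 was compared with a compound-free blank, giving % inhibition = (A0−A1)/A0×100. IC50 was read from the plot of % scavenging against concentration.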
For orientation: DPPH is a stable violet radical that fades when it is reduced.

Experiment [2] in a line: Antioxidant activity assessed as reduction of […]/ferricyanide complex. The format is functional. In a few lines: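 Oyaizu method. Compounds (50 and 100) were incubated in 0.2 M phosphate buffer pH 6.6 with 1% potassium ferricyanide at 50 °C for 20 min. After adding 10% TCA and centrifuging, the supernatant was diluted with water and mixed with 0.1% FeCl3, then A700 was read. Values are means of three independent samples.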

For experiment [3], the system named is Blood. Put plainly: Antioxidant activity against copper-induced low density lipoprotein oxidation in human blood assessed as malonoldehyde formation by thiobarbituric acid method. Type of experiment: functional, tissue-based. In outline: (§1)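 Human LDL isolated from fasting volunteers' plasma by ultracentrifugation, then dialysed against PBS pH 7.4 (0.1 mg LDL protein/mL). Compounds at 10 and 25 were incubated with LDL and 40 µL of 2 mM CuSO4 in 50 mM phosphate buffer pH 7.4 at 37 °C. Controls were run without compound and without copper. Aliquots taken at 2, 4 and 6 h were heated with TBA/TCA at 95 °C for 45 min. TBARS (MDA) was read at 532 nm.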

The subject of experiment [4] is Blood. The experiment is described as follows: Antioxidant activity against copper-induced low density lipoprotein oxidation in human blood assessed as malonoldehyde formation at 25 uM after 6 hrs by thiobarbituric acid method. Type of experiment: functional. In a few lines: as §1
The nature of experiment [5]: Antioxidant activity against lipid peroxidation at 25 uM by beta-carotene linoleate method. The format is functional. In outline:
(§2)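 β-Carotene/linoleic acid/Tween-40 emulsion, with chloroform removed, was mixed with compound in ethanol; BHA and ascorbic acid were run at the same concentrations as references. Absorbance was read at 470 nm at t=0 and then every 30 min to 180 min. Results are given as % antioxidant activity, mean ± SD, n = 3.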

Experiment [6] deals with Blood. Put plainly: Antioxidant activity against copper-induced low density lipoprotein oxidation in human blood assessed as malonoldehyde formation at 10 uM after 6 hrs by thiobarbituric acid method. Type of experiment: functional. In a few lines:
as §1

For experiment [7], the system named is Blood. Put plainly: Antioxidant activity against copper-induced low density lipoprotein oxidation in human blood assessed as malonoldehyde formation at 10 uM after 2 hrs by thiobarbituric acid method. Type of experiment: functional. In a few lines:
as §1

Experiment [8] in a line: Antioxidant activity against lipid peroxidation at 50 uM by beta-carotene linoleate method. The format is functional. In outline: as §2
The subject of experiment [9] is Blood. The experiment is described as follows: Antioxidant activity against copper-induced low density lipoprotein oxidation in human blood assessed as malonoldehyde formation at 25 uM after 2 hrs by thiobarbituric acid method. Type of experiment: functional. In outline:
as §1

By IC50 is commonly meant the concentration that inhibits the measured activity by half.

Take `O=C(CCNc1ccccc1O)N1c2ccccc2C=Cc2ccccc21`: the half-inhibitory concentration (IC50) in [1] was 16.1 µM. In addition, the Activity entry in experiment [2] was “Dose-dependent effect”. The outcome in the experiment with Blood [3] was Active.
For the compound `COc1cc(NCCC(=O)N2c3ccccc3C=Cc3ccccc32)ccc1O`, the concentration for half-maximal inhibition (IC50) in experiment [1] was determined as 13.9 µM. The Activity in the experiment on Blood [4] was 89.61%; in experiment [5], 91.5%; in the experiment on Blood [6] it was 72.93%; in [2] it was “Dose-dependent effect”; in the experiment with Blood [7], 56.13%; in experiment [8] it was 91.3%. Moreover, the Activity in the experiment on Blood [9] amounted to 70.41%.
For `O=C(CCNc1cccc(O)c1)N1c2ccccc2C=Cc2ccccc21`, the IC50 in [1] was 17.4 µM. Moreover, the Activity result in experiment [2] was “Dose-dependent effect”. In addition, in the experiment with Blood [3], the result was Active.
As to `O=C(CCNc1ccc(O)cc1)N1c2ccccc2C=Cc2ccccc21`, the IC50 in [1] turned out to be 15.3 µM. The Activity in experiment [5] was 87.1%; in [2], “Dose-dependent effect”; in [8] it was 88.7%. For the same compound, in the experiment on Blood [3], the result was Active.
For `O=C(CCCl)N1c2ccccc2C=Cc2ccccc21`, the result (in [1]; in experiment [2]; with Blood [3]) was inactive. In addition, the Activity in the experiment on Blood [4] is given as 12.43%; in the experiment with Blood [6], 8.87%; with Blood [7] it was 5.34%; with Blood [9] it was 7.43%.
Turning to `O=C1O[C@H]([C@@H](O)CO)C(O)=C1O` [ASCORBIC ACID], the half-inhibitory concentration (IC50) in experiment [1] was found to be 13.2 µM.
Take `O=C(CCNc1ccc(O)c([N+](=O)[O-])c1)N1c2ccccc2C=Cc2ccccc21`: the IC50 in [1] was 14.8 µM. In addition, the Activity in [5] is 88.4%; in experiment [2] it was “Dose-dependent effect”; in experiment [8], 90%. In the experiment on Blood [3], the outcome was Active.
On to `COc1ccc(O)c(C(C)(C)C)c1.COc1ccc(O)cc1C(C)(C)C` [BUTYLATED HYDROXYANISOLE], for which the 50% inhibitory concentration (IC50) in experiment [1] was determined as 14.1 µM.
